Laboratory results from PubChem BioAssay AID588806 (The Scripps Research Institute Molecular Screening Center, 2011).

Target: Palmitoyl-protein thioesterase ABHD10, mitochondrial (Mus musculus) (UniProt Q6PE15)
Test: in situ ABHD10 inhibition, late-stage follow-up, PME-1 inhibitor project, cell-based, competitive gel ABPP, fluorescence, mouse (AID 588806)
Settings: BW5147 mouse T cells, in situ FP-Rh gel ABPP, 4 h, stronger effect = higher value
How it was run: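 test system = in situ endogenous ABHD10, murine T cells derived from BW5147 | buffer or medium = serum-free RPMI for cell treatment, homogenate at 1 mg/mL protein | doses = three test concentrations per compound, 0.25, 0.1 and 0.05 µM | timing = compound 4 h 37 °C, probe 30 min 25 °C | detection = in-gel fluorescence after SDS-PAGE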

Chain of Palmitoyl-protein thioesterase ABHD10, mitochondrial (Mus musculus) (Q6PE15 whole entry, looked up): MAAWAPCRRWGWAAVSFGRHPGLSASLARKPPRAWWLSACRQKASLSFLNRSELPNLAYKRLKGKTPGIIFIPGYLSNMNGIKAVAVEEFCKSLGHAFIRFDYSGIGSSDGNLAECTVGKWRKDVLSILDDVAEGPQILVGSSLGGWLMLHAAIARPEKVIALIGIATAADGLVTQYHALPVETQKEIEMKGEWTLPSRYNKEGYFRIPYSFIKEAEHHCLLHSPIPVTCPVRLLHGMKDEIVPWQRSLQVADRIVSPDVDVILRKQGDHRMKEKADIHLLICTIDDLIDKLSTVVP

inhibition (at 0.25 µM)	inhibition (inhibition, at 0.05 µM)	inhibition (inhibition, at 0.1 µM)	Structure (SMILES)
70%	40%	60%	C=CCOC(=O)N1C(=O)[C@@](CC)(c2ccc(C)cc2)N1C(=O)OCC=C
90%	75%	70%	CC[C@@]1(c2ccc(C)cc2)C(=O)N(C(=O)OC(C)C)N1C(=O)OC(C)C
90%	60%	80%	CCCOC(=O)N1C(=O)[C@@](CC)(c2ccc(C)cc2)N1C(=O)OCCC
